The values below come from ChEMBL document CHEMBL4513216, “Probing the Open Global Health Chemical Diversity Library for Multistage-Active Starting Points for Next-Generation Antimalarials” (ACS Infect Dis, 2020).

This series in a line: Toxicity liver stage against HepG2, at 10uM. The class given is cell-based. Set-up: test concentration 10 uM, cell line HepG2-A16-CD81EGFP. To be noted: human, HepG2-A16-CD81EGFP cells; read-out: INHIBITION
The essentials:
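Uninfected HepG2-A16-CD81EGFP cells, 3 × 10^3 per well, 1536-well, plated on prespotted compound at 10 μM final, parasite-free screening media added to match infected plates; puromycin 10 μM positive, DMSO 0.5% negative; run in parallel with 48 h PbLuc assay at 37 °C, 5% CO2; viability by CellTiter-Glo luminescence, normalized to controls.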
For the compound `Cc1ccc(Cl)cc1N1CCC(CNC(=O)CCn2ccnc2)C1` (stereo unspecified), the cytotoxicity at 10 µM is -9.7%.

Turning to `COCCN1CCN(CC(=O)N(C)Cc2ccsc2)CC1`, the cytotoxicity at 10 µM is -153%.

Consider `Cc1ccc(C(=O)N2CCC(Oc3cccc(C)c3C)CC2)c(=O)[nH]1`, for which the cytotoxicity at 10 µM was -6.48%.

For the compound `COC1C[C@@H]2CN(C(=O)Cc3ccc(C)s3)C[C@@H]2C1` (stereo partly specified), the cytotoxicity at 10 µM amounted to 3.53%.

Consider `COc1cc(C(=O)N(CCC#N)Cc2ccccn2)cc(OC)c1C`, for which the cytotoxicity at 10 µM is -15.1%.

On to `COCC(=O)N1C[C@@H]2CCCO[C@@H]2[C@H](N(C)Cc2ccco2)C1`, for which the cytotoxicity at 10 µM was -0.704%.

As to `CN1CCc2c(CNC(=O)c3nccn3C)cncc2C1`, the cytotoxicity at 10 µM is -95.7%.

For `c1nc(CNC2CCOCC2)c2n1CCCN(CC1CC1)C2`, the cytotoxicity at 10 µM is -69.1%.

Take `COc1cc(C2Nc3cc(Cl)ccc3C3=NCCN32)ccc1O` (stereo unspecified): the cytotoxicity at 10 µM is -29.3%.

Consider `CCCc1nnsc1C(=O)NCC1CCN(c2ncccn2)CC1`, for which the cytotoxicity at 10 µM was 10.6%.

For `COCc1ncn2c1CN(S(=O)(=O)c1ccc(C)cc1)CC2`, the cytotoxicity at 10 µM is -1.18%.

In the case of `COC(=O)c1cccc(C(=O)N(CCC#N)CC(C)(C)C)c1`, the cytotoxicity at 10 µM came to 7.72%.

Take `Cn1ccnc1SCCNC1CCN(c2nc3ccccc3s2)CC1`: the cytotoxicity at 10 µM worked out at 2.05%.

On to `Cc1cnn(CC2CCCN2C(=O)c2c(F)cccc2Cl)c1` (stereo unspecified), for which the cytotoxicity at 10 µM is -29.1%.

With `COc1cccc(CC(=O)N2CCCSCC2CN2CCCC2)c1` (stereo unspecified), the cytotoxicity at 10 µM is -1.42%.

Consider `COC1COC2(CCN(Cc3ccccc3C)CC2)C1` (stereo unspecified), for which the cytotoxicity at 10 µM was 2.84%.

With `O=C(c1ccco1)N1CC[C@H]2[C@H]1CC(=O)N2c1cccnc1`, the cytotoxicity at 10 µM was -95.8%.

Take `Cc1ccsc1C(=O)N1CC(C(=O)N2CCOCC2)C2(CCOCC2)C1` (stereo unspecified): the cytotoxicity at 10 µM came to 1.47%.

On to `Cc1nn(C)c2ncc(S(=O)(=O)N3CCCN4CCCC4C3)cc12` (stereo unspecified), for which the cytotoxicity at 10 µM was -0.334%.

Take `Cc1csc(CN2C[C@@H]3CN(S(C)(=O)=O)CCO[C@@H]3C2)n1`: the cytotoxicity at 10 µM is -98.3%.

Take `O[C@@H]1C[C@@H](c2nc(Cc3ccccc3)no2)N(Cc2ncc[nH]2)C1`: the cytotoxicity at 10 µM was determined as 2.63%.

Regarding `Cc1ccc(C(C(=O)NCc2n[nH]c(N)n2)N(C)C)cc1` (stereo unspecified), the cytotoxicity at 10 µM came out at 0.529%.

Consider `COCC1CC2(CCN(C(C)=O)CC2)CN1Cc1csc(C)n1` (stereo unspecified), for which the cytotoxicity at 10 µM was found to be 9.19%.

Consider `CNC(=O)CN(C)c1nc(-c2ccc(C(N)=O)cc2)nc2c1CCNC2`, for which the cytotoxicity at 10 µM came out at 3.62%.

With `Cn1cccc1C(=O)N1CCC2(CC1)c1nc[nH]c1CCN2S(C)(=O)=O`, the cytotoxicity at 10 µM is -0.359%.

Turning to `CC(C)(C)c1cc(NC(=O)CN2CCCC2Cn2cncn2)on1` (stereo unspecified), the cytotoxicity at 10 µM turned out to be 5.91%.

Take `CN1CCO[C@H]2CN(C(=O)c3ccoc3)C[C@H]21`: the cytotoxicity at 10 µM was -80.6%.

Take `O=C(COC[C@H]1CC[C@H]2[C@H](CCN2c2ccccn2)O1)N1CCCC1`: the cytotoxicity at 10 µM stood at 0.748%.

For the compound `CN(Cc1csc(-c2ccccc2)n1)Cc1ncccc1C(=O)O`, the cytotoxicity at 10 µM stood at 6.03%.

Turning to `CCS(=O)(=O)CC(=O)Nc1ccccc1N1CCc2ccccc21`, the cytotoxicity at 10 µM amounted to 9.26%.

With `O=C(NCC(F)(F)F)c1ccc(-c2ccco2)[nH]c1=O`, the cytotoxicity at 10 µM is -21.6%.

Take `NC(=O)N1CCCCCC1C1CCN(c2nccc(C(F)(F)F)n2)CC1` (stereo unspecified): the cytotoxicity at 10 µM was 4.82%.

Take `O=C(C1CCCC1)N1CCC(C2CCN(Cc3ccc(Cl)cc3)C2)CC1` (stereo unspecified): the cytotoxicity at 10 µM is -2.45%.

For the compound `O=C(CCc1ncc(-c2ccc(F)cc2)o1)NCCN1CCOCC1`, the cytotoxicity at 10 µM is 10.6%.

In the case of `Cc1cc(N2CCCN(C(=O)Cc3cccnc3)CC2)ccn1`, the cytotoxicity at 10 µM stood at 2.5%.

For the compound `CNC(=O)c1cccc(NC(=O)NCc2ccc(SC)cc2)c1C`, the cytotoxicity at 10 µM was -4.44%.

For the compound `CN(C)CC1CN(c2ncnc3[nH]ccc23)CCO1` (stereo unspecified), the cytotoxicity at 10 µM came to 0.89%.

Consider `Cc1cc(=O)[nH]c(=O)n1-c1ccccc1Br`, for which the cytotoxicity at 10 µM was 7.89%.

Regarding `CCn1cc(CN(C)S(=O)(=O)c2ccccc2)cn1`, the cytotoxicity at 10 µM was 11.9%.

As to `Cc1nc(-c2ccc(S(=O)(=O)N3CCOCC3)cc2)co1`, the cytotoxicity at 10 µM was -9.52%.

For `CN(Cc1cn2c(n1)CN(Cc1ccsc1)CC2)Cc1ccco1`, the cytotoxicity at 10 µM is -78.5%.

As to `CCc1c(C)nc2cc(C3CCN(Cc4cccc(F)c4)C3)nn2c1O` (stereo unspecified), the cytotoxicity at 10 µM was -6.43%.

For the compound `[O-][S+](CCN1CCc2[nH]nc(C(F)(F)F)c2C1)c1ccccc1` (stereo unspecified), the cytotoxicity at 10 µM is -9.92%.

As for `Cc1nn2cccnc2c1C(=O)N1CCCC(n2cccn2)C1` (stereo unspecified), the cytotoxicity at 10 µM is -35.9%.

On to `CN1CCN(CC2(O)CCCN(C(=O)Cc3cccc(O)c3)CC2)CC1` (stereo unspecified), for which the cytotoxicity at 10 µM is -4.86%.

Consider `Fc1ccccc1OCCc1cc(C2CCNC2)n[nH]1` (stereo unspecified), for which the cytotoxicity at 10 µM was -26.8%.

For the compound `COc1cccc2c1OCC(C(=O)N1CCC(N3CCOC3=O)CC1)C2` (stereo unspecified), the cytotoxicity at 10 µM was -19.7%.

Regarding `CN(Cc1ccccc1F)C(C(N)=O)c1ccccc1` (stereo unspecified), the cytotoxicity at 10 µM is -2.09%.

For `O=C(N1CCOCC1)[C@@]12CCO[C@@H]1CCN(C1CCCC1)C2`, the cytotoxicity at 10 µM stood at 7.83%.

As to `Cc1cc(C)nc(NCCSc2cnn[nH]2)n1`, the cytotoxicity at 10 µM was found to be 3.22%.

For `Cn1ccc(CN2CCCN(c3nccs3)CC2)cc1=O`, the cytotoxicity at 10 µM was 0.0833%.

In the case of `OC(CN1CCN(CC(F)F)CC1)c1ccc(Br)cc1` (stereo unspecified), the cytotoxicity at 10 µM was -9.88%.

For the compound `CC(=O)N1CCN(C(=O)NCc2csc(Br)c2)CC1`, the cytotoxicity at 10 µM was -6.31%.

As for `CNC(=O)C1(CCCc2ccccn2)CN(Cc2nccn2C)C1`, the cytotoxicity at 10 µM is -1.23%.

Consider `CC(C)C(O)CNC(=O)CCCc1ccccn1` (stereo unspecified), for which the cytotoxicity at 10 µM was 0.665%.

`NC(=O)Nc1cccc(C(=O)N(Cc2ccncc2)C2CC2)c1`: the cytotoxicity at 10 µM was -2.34%.

Take `CCC(C)N(Cc1cccnc1)C(=O)c1ccc(OC)cc1O` (stereo unspecified): the cytotoxicity at 10 µM is 8.65%.

Turning to `CCC(=O)NC1CCCN(Cc2ccc(-n3ccnc3)cc2)C1` (stereo unspecified), the cytotoxicity at 10 µM is -47.8%.

As for `O=C(NCCCn1ccnc1)N1CCCC1c1ccsc1` (stereo unspecified), the cytotoxicity at 10 µM was -6.04%.

For `Cc1ccc(S(=O)(=O)N2CCC(Cn3cc(C(C)(C)N)nn3)CC2)s1`, the cytotoxicity at 10 µM stood at 6.74%.

With `CC1(C)[C@H](Cc2cc(CN3CCCCC3)on2)C[C@@H]1NC(=O)C1CC1`, the cytotoxicity at 10 µM is -8.17%.

As for `O=C(CCC(=O)N1CCOCC1)NCc1cccnc1-n1cccn1`, the cytotoxicity at 10 µM is -3.65%.

`CCOC(=O)CC1CCCCN1C(=O)c1cccc2ccnn12` (stereo unspecified): the cytotoxicity at 10 µM was -105%.

For the compound `CCn1cc(NC(=O)NCC(O)COc2cccc(F)c2)cn1` (stereo unspecified), the cytotoxicity at 10 µM is -2.86%.

Regarding `CC(=O)NC1CCCN(C(=O)NCc2cccnc2-n2cccn2)C1` (stereo unspecified), the cytotoxicity at 10 µM was found to be 5.56%.

In the case of `Cc1ccc(C(=O)N2C[C@@H]3OCCN(C(C)C)[C@@H]3C2)cn1`, the cytotoxicity at 10 µM is -81.7%.

Regarding `Cc1nccn1CC1CCCN1S(=O)(=O)Cc1ccon1` (stereo unspecified), the cytotoxicity at 10 µM is -9.57%.

With `CC(=O)Nc1nc(CN2CCCC2Cn2cccn2)cs1` (stereo unspecified), the cytotoxicity at 10 µM is -14.4%.

Consider `Cc1nc2cc(C(=O)N3CCCC(n4ccnc4)C3)ccc2n1C` (stereo unspecified), for which the cytotoxicity at 10 µM was -8.44%.

In the case of `COc1ccc(CNCc2nnc3n2CC(C(F)(F)F)CC3)cc1` (stereo unspecified), the cytotoxicity at 10 µM amounted to 3.27%.

For `COCC1c2c(cnn2C)CCN1Cc1ccc(F)cc1` (stereo unspecified), the cytotoxicity at 10 µM was -10.6%.

As to `O=C(NCC1CC1)[C@H]1CN(Cc2nccs2)C[C@H]2OCC[C@@H]12`, the cytotoxicity at 10 µM was -109%.

Regarding `CCn1nc2c(cc1=O)CN(CC(=O)N(C)c1nccs1)CC2`, the cytotoxicity at 10 µM was -4.58%.

Consider `COc1cccc2c1ccn2CCNC(=O)CCNc1ncccn1`, for which the cytotoxicity at 10 µM is -6.27%.

As to `COc1cc(C(=O)Nc2c(C)noc2C)ccc1C`, the cytotoxicity at 10 µM was -15%.

Turning to `CN(Cc1ccccn1)C(=O)CC1CCOc2ccccc21` (stereo unspecified), the cytotoxicity at 10 µM was 11.6%.

Turning to `CCn1cnnc1C1CCN(C(=O)c2ccc(C(=O)OC)s2)CC1`, the cytotoxicity at 10 µM was -8.16%.

For the compound `COC(=O)C1CCN(C(=O)c2ccc(NS(C)(=O)=O)c(C)c2)CC1`, the cytotoxicity at 10 µM was -1.04%.

As for `CO[C@@H]1CC[C@H]2[C@H]1OCCN2C(=O)C1CCOCC1`, the cytotoxicity at 10 µM came to 3.33%.

For the compound `CC1=Nc2c(c(=O)[nH]n2C2CCOCC2)C(c2cccc(Br)c2)S1` (stereo unspecified), the cytotoxicity at 10 µM was 5.91%.

With `O=C(CN1CC(c2ccccc2)CC1=O)NCc1cc2n(n1)CCNC2` (stereo unspecified), the cytotoxicity at 10 µM came to 1.05%.

As for `CC1=Nc2c(c(O)nn2C(C)C)C(c2cccnc2)S1` (stereo unspecified), the cytotoxicity at 10 µM was 2.93%.

`COc1ncccc1NC(=O)N1CCC(c2ccc(O)cc2)CC1`: the cytotoxicity at 10 µM was found to be 4.87%.

Turning to `CCN1CCCC(c2c(-c3ccccc3)ncn2CCc2c[nH]cn2)C1` (stereo unspecified), the cytotoxicity at 10 µM was -10.9%.

`O=C(CCC1CCCCC1)NCc1nnc2ccccn12`: the cytotoxicity at 10 µM stood at 3.47%.

As for `Cc1ccc(CN(C)C(=O)CN2CCCC2c2cnn(C)c2)o1` (stereo unspecified), the cytotoxicity at 10 µM is -1.69%.

For the compound `CCOc1ncccc1NC(=O)N1CCCN(C(=O)OC)CC1`, the cytotoxicity at 10 µM is -9.86%.

`COCCN1CCN(C(=O)c2ccccc2C(C)=O)[C@H]2CS(=O)(=O)C[C@H]21`: the cytotoxicity at 10 µM was -5.95%.

Turning to `Clc1cc(NCc2ncc[nH]2)nc2[nH]ccc12`, the cytotoxicity at 10 µM worked out at 6.68%.

For the compound `COCc1ncn2c1CN(C(=O)c1cnc3ccccc3c1)CC2`, the cytotoxicity at 10 µM is -2.39%.

For the compound `CC(C)N(CCNCc1ccc(C#N)cc1)C1CC1`, the cytotoxicity at 10 µM was -2.54%.

`Cc1ccc(SCCCNC(=O)c2cn(C3CCC(N)CC3)nn2)cc1` (stereo unspecified): the cytotoxicity at 10 µM was -8.33%.

Take `c1ccc(COCC2CNCc3nccn3C2)nc1` (stereo unspecified): the cytotoxicity at 10 µM was 14.4%.

Take `CN1CCN(c2ccc(NCc3ccsc3)cn2)CC1`: the cytotoxicity at 10 µM came out at 2.97%.

For the compound `Cn1cc(CC2CCN(C(=O)NCCCc3ccc(O)cc3)C2)cn1` (stereo unspecified), the cytotoxicity at 10 µM is 0.557%.

Turning to `CCC(=O)N1CCc2[nH]cnc2C12CCN(C(=O)CCS(C)(=O)=O)CC2`, the cytotoxicity at 10 µM is -14.4%.
